# Test system: not listed separately
# Test: Inhibition of Trypanosoma cruzi trans-sialidase containing catalytic domain (N58F, R200K) and lectin-like domain (S495 K, V496G, E520K, D593G, I597D, H599R) mutation expressed in Escherichia coli JM109 assessed as MuNANA substrate hydrolysis in presence of 0.1% Triton X-100 by discontinuous fluorimetric assay
# Method in brief: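 Recombinant TcTS lacking the C-terminal SAPA repeat, His-tagged (pTrcHisA) and purified by cation exchange, Ni affinity and gel filtration. Conditions: 8 ng/ml enzyme, 50 µM MuNANA, 50 mM Tris-HCl pH 7.5, 0.1% Triton X-100, 10% DMSO, 25 °C for 30 min. Stopped with 0.2 M Na2CO3 pH 10. Released Mu read at ex 355/em 460 nm in two or three replicates, corrected for compound fluorescence interference.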
row,SMILES,IC50 [µM]
1,O=C(O)c1cc(O)c2c(c1)C(=O)c1cc(O)c(Cl)c(O)c1C2=O,0.58
2,O=c1cc(-c2ccccc2O)oc2cc(O)cc(O)c12,360
3,O=c1cc(-c2ccc(O)cc2)oc2cc(O)ccc12,> 1000
4,O=C(O)c1ccc2c(c1)C(=O)c1ccccc1C2=O,430
5,O=c1cc(-c2ccc(O)cc2)oc2cccc(O)c12,> 1000
6,O=c1cc(-c2ccccc2)oc2cccc(O)c12 [5-HYDROXYFLAVONE],> 1000
7,Oc1cc(O)c2c(c1)O[C@@H](c1ccc(O)c(O)c1)[C@H](O)C2 [(-)-CATECHIN],> 1000
8,COc1ccc(-c2cc(=O)c3c(O)cc(O)cc3o2)cc1 [ACACETIN],> 1000
9,O=c1cc(-c2ccc(O)cc2)oc2cc(O)cc(O)c12 [APIGENIN],78
10,O=c1cc(-c2ccccc2)oc2cc(O)c(O)c(O)c12 [BAICALEIN],100
11,O=c1cc(-c2ccccc2)oc2cc(O)cc(O)c12 [CHRYSIN],340
12,O=C1c2cccc(O)c2C(=O)c2c(O)cccc21 [DANTHRON],710
13,Cc1cc(O)c2c(c1)C(=O)c1cc(O)cc(O)c1C2=O [EMODIN],110
14,O=c1c(-c2ccc(O)cc2)coc2cc(O)cc(O)c12 [GENISTEIN],230
15,COc1cc(O)c2c(=O)cc(-c3ccc(O)cc3)oc2c1 [GENKWANIN],140
16,O=c1c(O)c(-c2ccc(O)cc2)oc2cc(O)cc(O)c12 [KAEMPFEROL],110
17,O=c1cc(-c2ccc(O)c(O)c2)oc2cc(O)cc(O)c12 [LUTEOLIN],22
18,O=c1c(O)c(-c2cc(O)c(O)c(O)c2)oc2cc(O)cc(O)c12 [MYRICETIN],17
19,O=c1c(O)c(-c2ccc(O)c(O)c2)oc2cc(O)cc(O)c12 [QUERCETIN],58
20,O=C(O)c1cc(O)c2c(c1)C(=O)c1cccc(O)c1C2=O [RHEIN],14
21,COc1cc(O)c2c(c1)O[C@H](c1ccc(O)cc1)CC2=O [SAKURANETIN],> 1000
22,O=c1cc(-c2ccc(O)cc2)oc2cc(O)c(O)c(O)c12 [SCUTELLAREIN],50
23,O=c1cc(-c2cc(O)c(O)c(O)c2)oc2cc(O)cc(O)c12 [TRICETIN],39

# Target: Sialidase-2 (Homo sapiens, UniProt Q9Y3R4)
# Sequence (Q9Y3R4 whole entry): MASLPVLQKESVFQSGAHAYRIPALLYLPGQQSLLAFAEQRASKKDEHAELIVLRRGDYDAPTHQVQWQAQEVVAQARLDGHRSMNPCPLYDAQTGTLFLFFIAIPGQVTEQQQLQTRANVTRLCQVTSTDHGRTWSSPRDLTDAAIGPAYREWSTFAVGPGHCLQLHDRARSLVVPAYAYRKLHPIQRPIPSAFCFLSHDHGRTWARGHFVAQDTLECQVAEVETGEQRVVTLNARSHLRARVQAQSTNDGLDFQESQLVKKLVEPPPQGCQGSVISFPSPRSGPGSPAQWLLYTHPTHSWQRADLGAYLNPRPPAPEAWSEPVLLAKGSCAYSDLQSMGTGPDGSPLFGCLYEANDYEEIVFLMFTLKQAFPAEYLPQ
# Test: Inhibition of human Neu2 assessed as MuNANA substrate hydrolysis in presence of 0.1% Triton X-100 by discontinuous fluorimetric assay
# Method in brief: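 Recombinant human Neu2 expressed from pET15b in E. coli BL21(DE3) and purified on DEAE and His-Trap columns. Reactions were quenched with 0.2 M Na2CO3 (pH 10), and released 4-methylumbelliferone was read at ex 355/em 460 nm. Runs were in duplicate or triplicate, corrected for compound fluorescence interference.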
row,SMILES,IC50 [µM]
1,O=C(O)c1cc(O)c2c(c1)C(=O)c1cc(O)c(Cl)c(O)c1C2=O,> 100
2,O=c1cc(-c2ccccc2O)oc2cc(O)cc(O)c12,70
3,O=c1cc(-c2ccc(O)cc2)oc2cc(O)ccc12,470
4,O=C(O)c1ccc2c(c1)C(=O)c1ccccc1C2=O,800
5,O=c1cc(-c2ccc(O)cc2)oc2cccc(O)c12,> 1000
6,O=c1cc(-c2ccccc2)oc2cccc(O)c12 [5-HYDROXYFLAVONE],> 1000
7,Oc1cc(O)c2c(c1)O[C@@H](c1ccc(O)c(O)c1)[C@H](O)C2 [(-)-CATECHIN],> 1000
8,COc1ccc(-c2cc(=O)c3c(O)cc(O)cc3o2)cc1 [ACACETIN],> 1000
9,O=c1cc(-c2ccc(O)cc2)oc2cc(O)cc(O)c12 [APIGENIN],570
10,O=c1cc(-c2ccccc2)oc2cc(O)c(O)c(O)c12 [BAICALEIN],130
11,O=c1cc(-c2ccccc2)oc2cc(O)cc(O)c12 [CHRYSIN],890
12,O=C1c2cccc(O)c2C(=O)c2c(O)cccc21 [DANTHRON],> 1000
13,Cc1cc(O)c2c(c1)C(=O)c1cc(O)cc(O)c1C2=O [EMODIN],760
14,O=c1c(-c2ccc(O)cc2)coc2cc(O)cc(O)c12 [GENISTEIN],380
15,COc1cc(O)c2c(=O)cc(-c3ccc(O)cc3)oc2c1 [GENKWANIN],> 1000
16,O=c1c(O)c(-c2ccc(O)cc2)oc2cc(O)cc(O)c12 [KAEMPFEROL],230
17,O=c1cc(-c2ccc(O)c(O)c2)oc2cc(O)cc(O)c12 [LUTEOLIN],130
18,O=c1c(O)c(-c2cc(O)c(O)c(O)c2)oc2cc(O)cc(O)c12 [MYRICETIN],150
19,O=c1c(O)c(-c2ccc(O)c(O)c2)oc2cc(O)cc(O)c12 [QUERCETIN],160
20,O=C(O)c1cc(O)c2c(c1)C(=O)c1cccc(O)c1C2=O [RHEIN],130
21,COc1cc(O)c2c(c1)O[C@H](c1ccc(O)cc1)CC2=O [SAKURANETIN],890
22,O=c1cc(-c2ccc(O)cc2)oc2cc(O)c(O)c(O)c12 [SCUTELLAREIN],55
23,O=c1cc(-c2cc(O)c(O)c(O)c2)oc2cc(O)cc(O)c12 [TRICETIN],130

# Test system: not listed separately
# Test: Selectivity for Trypanosoma cruzi trans-sialidase mutant over human Neu2
row,SMILES,Ratio IC50
1,O=C(O)c1cc(O)c2c(c1)C(=O)c1cc(O)c(Cl)c(O)c1C2=O,> 170
2,O=c1cc(-c2ccccc2O)oc2cc(O)cc(O)c12,0.2
3,O=c1cc(-c2ccc(O)cc2)oc2cc(O)ccc12,< 0.5
4,O=C(O)c1ccc2c(c1)C(=O)c1ccccc1C2=O,1.9
5,O=c1cc(-c2ccc(O)cc2)oc2cc(O)cc(O)c12 [APIGENIN],7.3
6,O=c1cc(-c2ccccc2)oc2cc(O)c(O)c(O)c12 [BAICALEIN],1.3
7,O=c1cc(-c2ccccc2)oc2cc(O)cc(O)c12 [CHRYSIN],2.6
8,O=C1c2cccc(O)c2C(=O)c2c(O)cccc21 [DANTHRON],> 1.4
9,Cc1cc(O)c2c(c1)C(=O)c1cc(O)cc(O)c1C2=O [EMODIN],6.9
10,O=c1c(-c2ccc(O)cc2)coc2cc(O)cc(O)c12 [GENISTEIN],1.7
11,O=c1c(O)c(-c2ccc(O)cc2)oc2cc(O)cc(O)c12 [KAEMPFEROL],2.1
12,O=c1cc(-c2ccc(O)c(O)c2)oc2cc(O)cc(O)c12 [LUTEOLIN],5.9
13,O=c1c(O)c(-c2cc(O)c(O)c(O)c2)oc2cc(O)cc(O)c12 [MYRICETIN],8.8
14,O=c1c(O)c(-c2ccc(O)c(O)c2)oc2cc(O)cc(O)c12 [QUERCETIN],2.8
15,O=C(O)c1cc(O)c2c(c1)C(=O)c1cccc(O)c1C2=O [RHEIN],9.3
16,COc1cc(O)c2c(c1)O[C@H](c1ccc(O)cc1)CC2=O [SAKURANETIN],< 0.9
17,O=c1cc(-c2ccc(O)cc2)oc2cc(O)c(O)c(O)c12 [SCUTELLAREIN],1.1
18,O=c1cc(-c2cc(O)c(O)c(O)c2)oc2cc(O)cc(O)c12 [TRICETIN],3.3

# Test system: not listed separately
# Test: Noncompetitive inhibition of Trypanosoma cruzi trans-sialidase containing catalytic domain (N58F, R200K) and lectin-like domain (S495 K, V496G, E520K, D593G, I597D, H599R) mutation expressed in Escherichia coli JM109 by discontinuous fluorimetric assay using Lineweaver-Burke plot
# Method in brief: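 Same MuNANA hydrolysis assay with purified recombinant TcTS at 25 °C in Tris-HCl pH 7.5. MuNANA was varied over 25–200 µM against several inhibitor concentrations, in triplicate. The inhibition mode was assigned by best fit, and Ki for noncompetitive inhibition was taken from the Lineweaver–Burk double-reciprocal plot.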
row,SMILES,Ki [µM]
1,O=C(O)c1cc(O)c2c(c1)C(=O)c1cc(O)c(Cl)c(O)c1C2=O,0.89
2,O=c1cc(-c2ccc(O)cc2)oc2cc(O)cc(O)c12 [APIGENIN],60

# Test system: Trypanosoma cruzi
# Test: Antiparasitic effect against Trypanosoma cruzi assessed as induction of parasite lysis
# Type: functional, organism-based
row,SMILES,IC50 [µM]
1,O=c1cc(-c2ccc(O)cc2)oc2cc(O)cc(O)c12 [APIGENIN],680
